# From PubChem BioAssay
# NSD2 inh: NSD2 (human) methyltransferase inhibition | inhibition, % at 12.5 µM | NSD2 peptide methylation, AlphaScreen, 120 min | AID 743445 | O96028 | 310,000 tested, 0.54% active; in the data active = inhibition above about 50%
# Casp6 inh: inhibitors of human caspase-6; AID 686996; 350,000 tested, 0.53% active; inhibition, % at 12.5 µM; purified caspase-6, Z-VEID-R110 cleavage fluorescence; P55212;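 active = mean inhibition across replicates at least about 35%, with every replicate also reaching that limit, limit read from the data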
# UCH37 inh: inhibitors of human deubiquitinating enzyme UCH37; purified proteasome/UCH37, Ub-AMC cleavage fluorescence; inhibition, % (test concentration not listed); 330,000 tested, 0.33% active; AID 588478;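 active = mean inhibition over replicate wells above about 20%, limit read from the data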
#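 Schedule: 30 min plus 25 min, room temperature / Material: human UCH37 within purified proteasomes / Technique: AMC fluorescence intensity at 355/460 nm / Buffer or medium: pH 7.4 Tris-HCl (50 mM) with ovalbumin, ATP-MgCl2, DTT / Controls: wells without proteasome as full block, compound-free enzyme plus substrate as uninhibited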
# SIRT5 inh: sirtuin-5 (human) deacylase inhibition; Q9NXA8; Purified SirT5, succinyl-peptide AMC, trypsin-coupled fluorescence; inhibition, % at 15 µM; 330,000 tested, 1.1% active; AID 652115; in the data active = inhibition above about 15%
# Target sequence (Q9NXA8 whole entry, looked up): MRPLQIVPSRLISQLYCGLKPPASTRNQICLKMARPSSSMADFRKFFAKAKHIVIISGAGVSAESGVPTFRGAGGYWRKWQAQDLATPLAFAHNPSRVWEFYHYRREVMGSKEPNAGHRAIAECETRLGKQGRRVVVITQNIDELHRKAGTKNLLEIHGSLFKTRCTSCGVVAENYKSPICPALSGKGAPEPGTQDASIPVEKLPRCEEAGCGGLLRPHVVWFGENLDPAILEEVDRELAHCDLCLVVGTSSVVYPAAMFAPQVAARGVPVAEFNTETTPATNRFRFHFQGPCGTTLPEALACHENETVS
# FGF22 binding: FGF22 (human) thermal shift binding. Q9HCT0. recombinant FGF22 thermal shift, SYPRO orange fluorescence; percent of sucrose octasulfate shift, DMSO zero. activity (Tm shift, normalised), % at 9.99 µM. 340,000 tested, 1.5% active;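 active = mean Tm shift, scaled 0 neutral to 100 positive control, at about 1.3% or above, every replicate too, limit read from the data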
# A number is an active result; – = inactive; · = not tested or not shown; ! = repeats disagree. Hits are enriched below; roughly 2.6% of the tested compounds scored in any of these assays.
SMILES,NSD2 inh,Casp6 inh,UCH37 inh,SIRT5 inh,FGF22 binding
C[C@@H]1CN([C@H](C)CO)C(=O)c2cc(-c3cccc(C#N)c3)cnc2O[C@@H]1CN(C)C(=O)C1CC1,·,–,·,–,–
CCOC(=O)C1=NOC(COc2ccccc2C=O)C1 (configuration not stated),–,–,–,23,–
O=C(CN1C(=O)/C(=C\c2ccco2)SC1=S)Nc1ccc(O)cc1C(=O)O,·,73.1,–,48.5,·
Cc1cc(C)cc(NC(=O)N2CCCN(c3ncccc3[N+](=O)[O-])CC2)c1,–,–,–,–,–
Cc1ccc(S(=O)(=O)Nc2ccc3c(c2)C(=O)N([C@H](C)CO)C[C@H](C)[C@H](CN(C)C(=O)Cc2ccccc2)OCCCC[C@H](C)O3)cc1,·,–,·,15.9,·
Nc1nccc(-c2ccc(-n3cnc4ccccc43)cc2)n1,–,–,–,21,–
CCC(=O)N1[C@H](CN(CC)C(=O)c2ccc(F)cc2)[C@@H](c2ccccc2)[C@@H]1CO,·,–,·,–,–
S=C(Nc1ccc(Nc2ccccc2)cc1)N1CCN(c2ncccn2)CC1,–,–,–,–,43.4
c1cc(N2CCCCC2)nc(N2CCCCC2)n1,–,–,–,–,–
CC(C)CC#Cc1ccc2c(c1)O[C@H](CN(C)C(=O)NC1CCCC1)[C@H](C)CN([C@@H](C)CO)S2(=O)=O,·,–,·,–,–
COc1ccc(S(=O)(=O)Nc2ccc3c(c2)C(=O)N([C@H](C)CO)C[C@@H](C)[C@H](CN(C)C(=O)Nc2ccc(F)cc2)OCCCC[C@@H](C)O3)cc1,·,–,·,15,–
COC(=O)C1=C(C)N(Cc2ccccc2C(F)(F)F)C(=NCc2ccc3c(c2)OCO3)NC1c1ccc(C(F)(F)F)cc1 (configuration not stated),–,–,·,–,–
COc1ccc2[nH]c(=O)c(CN(CC3CCCO3)S(=O)(=O)c3ccccc3)cc2c1 (configuration not stated),–,–,–,–,44
CCC(=O)N1N=C(c2cccc(NS(C)(=O)=O)c2)CC1c1cccs1 (configuration not stated),–,–,–,–,–
Cc1ccc(S(=O)(=O)Nc2ccc3c(c2)C(=O)N([C@H](C)CO)C[C@H](C)[C@@H](CN(C)C(=O)Nc2ccc(C(F)(F)F)cc2)OCCCC[C@H](C)O3)cc1,·,–,·,16.0,–
C[C@@H]1CN([C@@H](C)CO)C(=O)c2cc(N(C)C)ccc2O[C@H]1CN(C)Cc1ccccc1,·,–,·,–,–
O=C(O)C1CCC(Cn2c(SCc3cc(=O)n4cc(Br)ccc4n3)nc3ccsc3c2=O)CC1 (configuration not stated),–,–,–,16.7,–
COc1ccc(S(=O)(=O)Nc2ccc3c(c2)C(=O)N([C@H](C)CO)C[C@@H](C)[C@H](CN(C)S(=O)(=O)c2ccccc2)OCCCC[C@H](C)O3)cc1,·,–,·,25,–
Nc1nc(SCC(=O)NC2CCCCC2)n[nH]1,–,95,–,–,–
CO[C@H]1CN(C)C(=O)c2cc(NC(=O)c3ccccc3F)ccc2OC[C@@H](C)NC[C@H]1C,·,–,·,–,–
CC(NC1CCCC1)c1ccccc1 (configuration not stated),–,–,–,–,43.9
COc1ccc(S(=O)(=O)Nc2ccc3c(c2)C(=O)N([C@H](C)CO)C[C@@H](C)[C@H](CN(C)C(=O)Nc2ccc(C(F)(F)F)cc2)OCCCC[C@@H](C)O3)cc1,·,–,·,–,1.2
OC[C@H]1[C@H](c2ccc(-c3ccccc3)cc2)[C@@H]2CN(CCC(F)(F)F)CCCCN12,·,–,·,27.1,–
CCOC(=O)c1c(C)[nH]c(C)c1S(=O)(=O)NCC1CCN(Cc2cccc(Cl)c2)CC1,–,–,–,16.0,–
O=C(/C=C/c1ccco1)Nc1cc(Cl)ccc1C(=O)O,–,·,–,·,·
